Key:
[1] = Drug excretion in Crj:CD(SD)IGS rat feces assessed as excretion ratio of [14C] at 0.5 mg/kg, iv administered as bolus dose measured from 0 to 24 hrs by HPLC-based liquid scintillation counting analysis; format: ADME, organism-based; parameters: dose 0.5 mg/kg, route intravenous; conditions: in vivo
Method in brief: (§1)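 Male rats in metabolic cages with urine/feces separator, or beagle dogs, after a 0.5 mg/kg iv bolus of [14C]M-III in saline. Radioactivity in urine and feces collected 0–24 h (rats) or 0–168 h (dogs) was counted and expressed as percent of dose. Mean ± S.D., n = 3.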

[2] = Total body clearance in Beagle dog at 0.5 mg/kg, iv administered as bolus dose by HPLC-based liquid scintillation counting analysis; format: ADME, organism-based, Canis lupus familiaris; parameters: dose 0.5 mg/kg, route intravenous; conditions: in vivo
Method in brief: (§2)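 [14C]M-III in saline given as a single iv bolus at 0.5 mg/kg to male rats (tail-vein blood, 5 min–24 h) or male beagle dogs (cephalic-vein blood, 5 min–168 h). Heparinized plasma counted for radioactivity; M-III quantified by HPLC with fraction collection and liquid scintillation counting. C5 min read directly; terminal t1/2 by linear regression, kel = ln2/t1/2, Vd = dose/back-extrapolated C0, CLtot = dose/AUCinf. Mean ± S.D., n = 3.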

[3] = Drug excretion in Beagle dog urine assessed as excretion ratio of [14C] at 0.5 mg/kg, iv administered as bolus dose measured from 0 to 168 hrs by HPLC-based liquid scintillation counting analysis; format: ADME, organism-based, Canis lupus familiaris; parameters: dose 0.5 mg/kg, route intravenous; conditions: in vivo; method in brief: as §1
[4] = Drug excretion in Crj:CD(SD)IGS rat urine assessed as excretion ratio of [14C] at 0.5 mg/kg, iv administered as bolus dose measured from 0 to 24 hrs by HPLC-based liquid scintillation counting analysis; format: ADME, organism-based; parameters: dose 0.5 mg/kg, route intravenous; conditions: in vivo; method in brief: as §1
[5] = Total body clearance in Crj:CD(SD)IGS rat at 0.5 mg/kg, iv administered as bolus dose by HPLC-based liquid scintillation counting analysis; format: ADME, organism-based; parameters: dose 0.5 mg/kg, route intravenous; conditions: in vivo; method in brief: as §2
[6] = In vivo plasma protein binding in Beagle dog at 0.5 mg/kg, iv administered as bolus dose by ultrafiltration method; format: ADME, organism-based, Canis lupus familiaris; parameters: dose 0.5 mg/kg, route intravenous; conditions: read-out: PPB (converted)
Method in brief: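 Plasma was taken from beagle dogs 24 h after a 0.5 mg/kg iv bolus of [14C]M-III (cephalic vein). Binding was determined by ultrafiltration (1500g, 37°C, 10 min), with 14C measured in plasma and filtrate.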

[7] = Drug uptake in Beagle dog plasma at 0.5 mg/kg, iv administered as bolus dose after 5 mins by HPLC-based liquid scintillation counting analysis; format: ADME, organism-based, Canis lupus familiaris; parameters: dose 0.5 mg/kg, route intravenous; method in brief: as §2
[8] = In vitro plasma protein binding in rat at 5 ug/ml by ultrafiltration method; format: ADME, cell-free; conditions: read-out: PPB (converted)
Method in brief: (§3)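 [14C]M-III in saline was added to rat or dog plasma at final 0.5, 5 and 50 µg/ml. Plasma was ultrafiltered by centrifugation at 1500g and 37°C for 10 min, and 14C was measured in plasma and filtrate. Mean ± S.D., n = 3.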

[9] = Terminal half life in Crj:CD(SD)IGS rat at 0.5 mg/kg, iv administered as bolus dose by HPLC-based liquid scintillation counting analysis; format: ADME, organism-based; parameters: dose 0.5 mg/kg, route intravenous; conditions: in vivo, read-out: beta t1/2 (converted); method in brief: as §2
[10] = Total body clearance in Crj:CD(SD)IGS rat at 0.125 mg/hr, iv administered as continuous infusion by HPLC based liquid scintillation counting analysis in presence of 62 mg/hr/kg probenecid; format: ADME, organism-based; conditions: in vivo, with probenecid 62 mg/hr/kg
Method in brief: (§4)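 Rats received a continuous iv infusion of [14C]M-III at 0.125 mg/rat/h, with probenecid co-infused at 16, 31 or 62 mg/h/kg or vehicle alone, for 5 h. Arterial plasma was sampled during infusion. CLtot = infusion rate / steady-state plasma M-III (120–180 min). Unbound fraction was measured by ultrafiltration of 5-h plasma (10,000 MWCO, 1500g, 37°C, 10 min). CLint = CLtot / unbound ratio.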

[11] = Ratio of drug level in kidney cortex to plasma in Beagle dog at 0.5 mg/kg, iv administered as bolus dose by HPLC-based liquid scintillation counting analysis; format: ADME, organism-based, Canis lupus familiaris; parameters: dose 0.5 mg/kg, route intravenous
Method in brief: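 Rats received [14C]M-III in saline by continuous jugular-vein infusion for 4 h (0.5 mg/rat/h per methods; 0.25 mg/h in legend), then aortic blood and kidneys were collected. Dogs received a 0.5 mg/kg iv bolus, with blood and kidneys (cortex and medulla separated) collected at 24 h. 14C was measured in tissue homogenates and plasma as a tissue/plasma ratio. Rat n = 3, dog n = 2.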

Rattus norvegicus = test: Intrinsic total body clearance in Crj:CD(SD)IGS rat at 0.125 mg/hr, iv administered as continuous infusion by HPLC based liquid scintillation counting analysis in presence of 16 mg/hr/kg probenecid; format: ADME, organism-based; conditions: in vivo; method in brief: as §4
[12] = AUC infinity in Crj:CD(SD)IGS rat at 0.5 mg/kg, iv administered as bolus dose by HPLC-based liquid scintillation counting analysis; format: ADME, organism-based; parameters: time infinity, dose 0.5 mg/kg, route intravenous; conditions: plasma
Method in brief: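 Male Crj:CD(SD)IGS rats (285–324 g, 8 weeks) were given [14C]M-III in saline (0.5 mg/ml) as an IV bolus of 0.5 mg–2.6 MBq/kg. Tail-vein blood was sampled from 5 min to 24 h to give heparinized plasma. After acetonitrile deproteinization, samples went through HPLC with fraction collection and scintillation counting. AUCinf = AUClast + Clast/kel, with terminal kel from linear regression; n = 3.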

[13] = Unbound fraction in Crj:CD(SD)IGS rat plasma at 0.125 mg/hr, iv administered as continuous infusion by ultrafiltration method; format: ADME, organism-based; method in brief: as §4
[14] = Unbound fraction in Crj:CD(SD)IGS rat plasma at 0.125 mg/hr, iv administered as continuous infusion by ultrafiltration method in presence of 31 mg/hr/kg probenecid; format: ADME, organism-based; conditions: with probenecid 31 mg/hr/kg; method in brief: as §4
[15] = Drug recovery in Beagle dog urine at 0.5 mg/kg, iv administered as bolus dose measured from 0 to 168 hrs by HPLC-based liquid scintillation counting analysis; format: ADME, organism-based, Canis lupus familiaris; parameters: dose 0.5 mg/kg, route intravenous; conditions: read-out: Drug recovery
Method in brief: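 After a 0.5 mg/kg iv bolus of [14C]M-III, urine was collected 0–24 h (rat) or 0–168 h (dog) and injected directly onto HPLC with fraction collection and scintillation counting. M-III in urine was derived from the urinary 14C excretion ratio and the [14C]M-III composition. CLrenal = urinary M-III amount / AUC0–24 h (rat) or AUC0–168 h (dog). Unbound CLrenal = CLrenal / free fraction.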

[16] = Terminal half life in Beagle dog at 0.5 mg/kg, iv administered as bolus dose by HPLC-based liquid scintillation counting analysis; format: ADME, organism-based, Canis lupus familiaris; parameters: dose 0.5 mg/kg, route intravenous; conditions: in vivo, read-out: beta t1/2 (converted); method in brief: as §2
[17] = In vitro plasma protein binding in dog at 5 ug/ml by ultrafiltration method; format: ADME, cell-free, Canis lupus familiaris; conditions: read-out: PPB (converted); method in brief: as §3
[18] = Drug uptake in Crj:CD(SD)IGS rat plasma at 0.5 mg/kg, iv administered as bolus dose after 5 mins by HPLC-based liquid scintillation counting analysis; format: ADME, organism-based; parameters: dose 0.5 mg/kg, route intravenous; method in brief: as §2

Drug excretion [1]: 10.3%
clearance [2]: 0.0147 mL/min/kg
Drug excretion [3]: 44.6%
Drug excretion [4]: 84.7%
clearance [5]: 10.5 mL/min/kg
fraction unbound [6]: 0.08
concentration at 5 min [7]: 4690 ng/mL
fraction unbound at 5 ug/ml [8]: 0.078
half-life [9]: 4.1 h
clearance [10]: 1.83 mL/min/kg
Kp [11]: 0.1
CL (Rattus norvegicus): 53.83 mL/min/kg
AUC(0-inf) [12]: 802 ng·h/mL
fraction unbound [13]: 0.088
fraction unbound [14]: 0.197
dose excreted [15]: 19.5%
half-life [16]: 120 h
fraction unbound at 5 ug/ml [17]: 0.087
concentration at 5 min [18]: 2290 ng/mL
SMILES: N[14c]1[14cH][14cH][14c](OS(=O)(=O)O)[14cH][14c]1Cl

Source: ChEMBL document CHEMBL3526115, “Differences in the pharmacokinetics of 4-amino-3-chlorophenyl hydrogen sulfate, a metabolite of resatorvid, in rats and dogs” (Drug Metab Dispos, 2012)
